Read-outs that look alike come from different tables or passages of the source.
How the values were obtained:
[1] = system: Japanese patients with advanced solid tumors; format: in vivo, human; conditions: for DLT event: one patient
How it was run: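 Open-label phase I at two Japanese centres; oral test compound given q.d. or b.i.d. as capsule or tablet in 28-day cycles, escalated by a 2-parameter Bayesian logistic regression model with overdose control. DLT: grade 3 or 4 AE or abnormal laboratory value (CTCAE v4.0), not attributed to disease, intercurrent illness or co-medication, within the first 28 days. MTD: highest dose not expected to cause DLT in >33% of patients.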

[2] = system: MET; conditions: read-out: IC50 (MET, biochemical); cited from earlier work
[3] = study CINC280X2103; ref data on file; cited from earlier work
[4] = system: MET-dependent (amplified/autocrine) tumor models; conditions: at tolerable doses; cited from earlier work
[5] = system: Japanese patients with advanced solid tumors; assay: Safety assessment; format: in vivo, human
How it was run: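 Patients took oral test compound daily (capsule or tablet, q.d. or b.i.d.) in 28-day cycles until progression, intolerable toxicity or withdrawal. AEs graded by CTCAE v4.0, alongside regular laboratory tests, physical examination, vital signs, weight and periodic ECG. Safety set: patients with at least one dose and at least one valid postbaseline safety assessment.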

[6] = Plasma pharmacokinetics of capmatinib; format: in vivo, human; conditions: for AUC / Cmax: 400 mg, 400 mg b.i.d., day 15; for AUC: Mean AUCtau; for Cmax: Mean Cmax
[7] = system: advanced solid tumors; assay: Tumor assessment by CT/MRI according to RECIST version 1.1; format: in vivo, human; conditions: investigator assessed; eight of 44 patients
[8] = system: MET kinase versus other kinases (panel of 57 human kinases); conditions: cited from earlier work
[9] = regardless of relationship, all patients, n = 44
[10] = regardless of study drug relationship, all patients
[11] = human, plasma, oral, capsule group
[12] = human, plasma, oral, tablet group

For `CNC(=O)c1ccc(-c2cnc3ncc(Cc4ccc5ncccc5c4)n3n2)cc1F` [capmatinib], the MTD ([1]; escalated up to 400 mg b.i.d. tablet and 600 mg b.i.d. capsule) was “not reached”, the DLT event ([1]; 400 mg b.i.d. tablet) was “grade 3 depression” and the DLT event ([1]; 600 mg b.i.d. capsule) was “grade 2 suicidal ideation”. For the same molecule, the “Highest studied dose determined to be safe, tablet” value ([1]; tablet formulation, single agent) was 400 mg b.i.d, the “Patients permanently discontinued owing to DLT” value ([1]; two patients) was 5.1% and the IC50 [2] was 0.13 nM. For the same molecule, the “Cmax geometric mean ratio (tablet vs capsule)” value [3] was 3.0, the “Effect on MET-dependent tumor models” value [4] was “causes regression” and the “Patients with one or more dose interruptions” value ([5]; 21 patients) was 47.7%. For the same molecule, the “AE requiring dose adjustment and/or interruption” value ([5]; 26 of 44 patients) was 59.1%, the Overall tolerability ([5]; Japanese patients, overall) was “well tolerated” and the “Changes in vital signs and ECG intervals” value ([5]; all patients) was “no clinically meaningful changes or trends”. For the same molecule, the “Colitis ulcerative, grade 3/4 suspected to be drug-related” value ([5]; all patients) was 1 n, the “Decreased appetite requiring dose adjustment and/or interruption” value ([5]; all patients) was 6.8% and the “Decreased appetite, suspected to be drug-related” value ([5]; all patients) was 29.5%. For the same molecule, the “Depression, grade 3/4 suspected to be drug-related” value ([5]; all patients) was 1 n, the “Diarrhea, suspected to be drug-related” value ([5]; all patients) was 20.5% and the “Hypophosphatemia, grade 3/4 suspected to be drug-related” value ([5]; all patients) was 1 n. For the same molecule, the “Increased ALT and AST, grade 3/4 suspected to be drug-related” value ([5]; all patients) was 1 n, the “Increased GGT, grade 3/4 suspected to be drug-related” value ([5]; all patients) was 1 n and the “Increased blood creatinine requiring dose adjustment and/or interruption” value ([5]; all patients) was 20.5%. The “Increased blood creatinine, suspected to be drug-related” value ([5]; all patients) was 45.5%, the “Lung infection, grade 3/4 suspected to be drug-related” value ([5]; all patients) was 1 n and the “Nausea requiring dose adjustment and/or interruption” value ([5]; all patients) was 13.6%. For the same molecule, the “Nausea, suspected to be drug-related” value ([5]; all patients) was 31.8%, the “On-treatment deaths (within 28 days after discontinuation)” value ([5]; all patients) was “No on‐treatment deaths” and the “Patients experiencing one or more AE” value ([5]; all patients) was 95.5%. For the same molecule, the “QTcB increase from baseline of more than 30 ms” value ([5]; all patients) was “three”, the “Treatment-emergent prolongation of QTcB of more than 450 ms” value ([5]; all patients) was “three” and the “Treatment-emergent prolongation of QTcB of more than 480 ms” value ([5]; all patients) was “one”. For the same molecule, the “Vomiting requiring dose adjustment and/or interruption” value ([5]; all patients) was 6.8%, the “Vomiting, suspected to be drug-related” value ([5]; all patients) was 29.5% and the “AE leading to discontinuation” value ([5]; all patients, n = 44) was 4 (9.1) n (%). For the same molecule, the “AE requiring dose interruption and/or reduction” value ([5]; all patients, n = 44) was 26 (59.1) n (%), the “AE requiring dose interruption and/or reduction, Suspected to be drug-related” value ([5]; all patients, n = 44) was 17 (38.6) n (%) and the “All deaths (incl. more than 28 days after discontinuation)” value ([5]; all patients, n = 44) was 1 (2.3) n (%). The “On-treatment deaths (up to 28 d after discontinuation)” value ([5]; all patients, n = 44) was 0 n (%), the “Patients experiencing ≥1 AE, Suspected to be drug-related” value ([5]; all patients, n = 44) was 37 (84.1) n (%) and the SAE ([5]; all patients, n = 44) was 7 (15.9) n (%). The “SAE, Suspected to be drug-related” value ([5]; all patients, n = 44) was 2 (4.5) n (%), the “Total number of patients experiencing ≥1 AE” value ([5]; all patients, n = 44) was 42 (95.5) n (%) and the “Discontinuation due to AE (all grades)” value ([5]; four of 44 patients) was 9.1%. For the same molecule, the “AE suspected to be drug-related” value ([5]; mainly grade 1/2, 37 patients) was 84.1%, the “Patients with dose interrupted only once” value ([5]; nine patients) was 20.5% and the Tolerability ([5]; p.o. 400 mg b.i.d. in tablet formulation) was “well tolerated”. For the same molecule, the “Anemia, All grades” value [5, 9] was 7 (15.9) n (%), the “Anemia, Grade 3/4” value [5, 9] was 0 n (%) and the “Any AE, All grades” value [5, 9] was 42 (95.5) n (%). For the same molecule, the “Any AE, Grade 3/4” value [5, 9] was 15 (34.1) n (%), the “Constipation, All grades” value [5, 9] was 7 (15.9) n (%) and the “Constipation, Grade 3/4” value [5, 9] was 0 n (%). For the same molecule, the “Decreased appetite, All grades” value [5, 9] was 18 (40.9) n (%), the “Decreased appetite, grade 3/4” value [5, 9] was 3 (6.8) n (%) and the “Diarrhea, All grades” value [5, 9] was 11 (25.0) n (%). The “Diarrhea, Grade 3/4” value [5, 9] was 0 n (%), the “Edema peripheral, All grades” value [5, 9] was 9 (20.5) n (%) and the “Edema peripheral, Grade 3/4” value [5, 9] was 1 (2.3) n (%). For the same molecule, the “Fatigue, All grades” value [5, 9] was 7 (15.9) n (%), the “Fatigue, Grade 3/4” value [5, 9] was 0 n (%) and the “Hypoalbuminemia, All grades” value [5, 9] was 10 (22.7) n (%). The “Hypoalbuminemia, grade 3/4” value [5, 9] was 2 (4.5) n (%), the “Increased blood creatinine, All grades” value [5, 9] was 23 (52.3) n (%) and the “Increased blood creatinine, Grade 3/4” value [5, 9] was 0 n (%). The “Malaise, All grades” value [5, 9] was 8 (18.2) n (%), the “Malaise, Grade 3/4” value [5, 9] was 0 n (%) and the “Nausea, All grades” value [5, 9] was 21 (47.7) n (%). The “Nausea, Grade 3/4” value [5, 9] was 0 n (%), the “Pyrexia, All grades” value [5, 9] was 8 (18.2) n (%) and the “Pyrexia, Grade 3/4” value [5, 9] was 0 n (%). For the same molecule, the “Vomiting, All grades” value [5, 9] was 17 (38.6) n (%), the “Vomiting, Grade 3/4” value [5, 9] was 0 n (%) and the “Grade 3/4 AE” value ([5]; regardless of study drug relationship, 15 patients) was 34.1%. For the same molecule, the “Ascites, grade 3/4” value [5, 10] was 4.5%, the “Decreased appetite, all grades” value [5, 10] was 40.9% and the “Decreased appetite, grade 3/4” value [5, 10] was 6.8%. The “Diarrhea, all grades” value [5, 10] was 25.0%, the “Hypoalbuminemia, all grades” value [5, 10] was 22.7% and the “Hypoalbuminemia, grade 3/4” value [5, 10] was 4.5%. The “Hyponatremia, grade 3/4” value [5, 10] was 9.1%, the “Hypophosphatemia, grade 3/4” value [5, 10] was 4.5% and the “Increased GGT, grade 3/4” value [5, 10] was 4.5%. For the same molecule, the “Increased blood creatinine, all grades” value [5, 10] was 52.3%, the “Nausea, all grades” value [5, 10] was 47.7% and the “Peripheral edema, all grades” value [5, 10] was 20.5%. For the same molecule, the “Vomiting, all grades” value [5, 10] was 38.6%, the “Grade 3/4 AE suspected to be drug-related” value ([5]; seven patients) was 15.9% and the “Patients with one dose reduction” value ([5]; three patients) was 6.8%. The “Median Tmax” value ([6]; day 15, tablet) was 1.0 h, the Tmax ([6]; human, plasma, oral) was 1 h and the AUC [6, 11] was 11000 ng·h/mL. It also gave an AUC [6, 12] of 31400 ng·h/mL, a Cmax [6, 11] of 1980 ng/mL and a Cmax [6, 12] of 7570 ng/mL. The Steady state achieved ([6]; pre-dose concentrations generally stable after day 15) was no more than 15 days, the “Best overall response of SD” value [7] was 18.2% and the “selectivity for MET kinase versus other kinases” value [8] was 10 000 fold.
